# Test results: BindingDB's records for doi:10.1021/jm0100741 (Tohoku University, 2001)
# Assays:
# [1] = biological target: T1, M-phase inducer phosphatase 2 (Mus musculus, UniProt P30306); experiment: Inhibitory activity against cell division cycle 25B
# T1 sequence (P30306 whole entry): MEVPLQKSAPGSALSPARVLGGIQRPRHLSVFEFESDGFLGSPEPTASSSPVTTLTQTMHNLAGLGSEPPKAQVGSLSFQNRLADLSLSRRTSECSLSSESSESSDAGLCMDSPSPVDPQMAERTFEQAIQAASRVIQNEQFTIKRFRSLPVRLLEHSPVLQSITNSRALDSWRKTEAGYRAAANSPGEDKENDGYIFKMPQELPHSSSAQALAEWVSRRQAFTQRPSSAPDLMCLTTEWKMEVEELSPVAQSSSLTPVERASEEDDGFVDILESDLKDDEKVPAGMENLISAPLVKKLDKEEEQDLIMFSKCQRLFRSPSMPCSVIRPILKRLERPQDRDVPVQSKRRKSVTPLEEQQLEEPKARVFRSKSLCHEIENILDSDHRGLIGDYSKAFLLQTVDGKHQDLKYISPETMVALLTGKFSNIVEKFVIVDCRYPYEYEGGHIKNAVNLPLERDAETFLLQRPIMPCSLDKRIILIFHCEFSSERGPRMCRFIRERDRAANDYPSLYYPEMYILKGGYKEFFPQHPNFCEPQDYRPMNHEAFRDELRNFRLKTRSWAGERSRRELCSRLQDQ
# [2] = biological target: Dual specificity protein phosphatase 3 (Homo sapiens, UniProt P51452); experiment: Inhibitory activity against vaccinia VH1-related phosphatase (VHR)
# How it was run: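 Recombinant VHR expressed in E. coli and purified, used at 0.6 μM with 10 mM pNPP substrate in 50 mM succinate, 1 mM EDTA, 150 mM NaCl, pH 6.0, ± compound. Incubated 3 min at 37 °C, stopped with 1 N NaOH, and activity read as absorbance change at 405 nm.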
# Dual specificity protein phosphatase 3, sequence (P51452 whole entry): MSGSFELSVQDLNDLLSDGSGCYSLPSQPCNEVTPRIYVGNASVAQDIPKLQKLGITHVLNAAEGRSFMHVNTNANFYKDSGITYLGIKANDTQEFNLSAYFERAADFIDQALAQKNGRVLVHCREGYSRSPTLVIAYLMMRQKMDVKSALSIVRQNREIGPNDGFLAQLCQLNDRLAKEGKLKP
Compound,IC50 [1] [µM],IC50 [2] [µM]
"CC(C)=CCCC(C)CCOC(=O)c1c(O)oc(CO)c1O (stereo unspecified) [4-Hydroxy-5-hydroxymethyl-2-oxo-2,5-dihydro-furan-3-carboxylic acid 3,7-dimethyl-oct-6-enyl ester]",> 125,> 250
"O=C(OCc1ccccc1)c1c(O)oc(CO)c1O [4-Hydroxy-5-hydroxymethyl-2-oxo-2,5-dihydro-furan-3-carboxylic acid benzyl ester]",> 125,> 250
"O=C(OC1CCCCC1)c1c(O)oc(CO)c1O [4-Hydroxy-5-hydroxymethyl-2-oxo-2,5-dihydro-furan-3-carboxylic acid cyclohexyl ester]",> 125,> 250
